Only some compounds are listed: those with a hit (about 2.7% of all), similar ones and a draw of the others.
GSTO1 inh = blocks human GSTO1 in RBBP9 counter-screen. recombinant GSTO1, activity-based probe fluorescence polarization. inhibition, % at 5.96 µM. 300,000 tested, 1.1% active;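 active = inhibition above the campaign mean inhibition plus 3 SD, cut at about 35% in these data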;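 note: 0% = GSTO1-1 with DMSO and 100% = wells lacking GSTO1-1 enzyme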
RBBP9 inhibitor = human RBBP9 hydrolase inhibition. O75884. recombinant RBBP9, FP-Rh probe fluorescence polarization. inhibition, % at 7.94 µM. 220,000 tested, 0.2% active. AID 1515;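 active = inhibition above the campaign mean of all tested compounds plus 3 SD, cut at about 14% in these data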;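 note: plate controls were DMSO wells with RBBP9 for no effect and wells lacking RBBP9 protein for full effect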
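Controls: DMSO-treated enzyme wells and wells lacking RBBP9 | Material: RBBP9 protein | Technique: Fluorescence polarization | Replication: Single well per compound, no replicates | Buffer or medium: Tris-NaCl-Pluronic buffer, pH 8.0 | Timing: 30 min compound preincubation, 45 min probe labeling, 25 °C | Read-out basis: Percent inhibition from mP, scaled between DMSO and no-protein wells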
PRMT1 inh = blocks human protein arginine methyltransferase 1; 370,000 tested, 1.3% active; AID 652257; inhibition, % at 2.79 µM; recombinant PRMT1, activity-based probe fluorescence polarization; Q99873;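 active = inhibition above about 21% made by adding two undisclosed values, limit read from the data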
PAD4 FP inh = PAD4 (human) enzyme inhibition; Q9UM07; recombinant PAD4, RCA probe fluorescence polarization; inhibition, % at 6.36 µM; 330,000 tested, 0.41% active;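 active = percent inhibition above a cutoff equal to the mean of all tested compounds plus 3 SD, cut at about 15% in these data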;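 note: 0% = PAD4 with RCA probe and DMSO and 100% = probe without PAD4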
SIAE inh = human SIAE inhibition, primary screen | SIAE FP-Rh probe binding, fluorescence polarization | inhibition, % at 9.66 µM | 370,000 tested, 0.69% active | AID 1053197;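 active = inhibition above a cutoff: mean of compounds within the control limits plus 3 SD of those, cut at about 17% in these data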;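 note: 0% = plate median of compound wells and 100% = probe without SIAE protein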
Target sequence (Q9HAT2 whole entry, looked up): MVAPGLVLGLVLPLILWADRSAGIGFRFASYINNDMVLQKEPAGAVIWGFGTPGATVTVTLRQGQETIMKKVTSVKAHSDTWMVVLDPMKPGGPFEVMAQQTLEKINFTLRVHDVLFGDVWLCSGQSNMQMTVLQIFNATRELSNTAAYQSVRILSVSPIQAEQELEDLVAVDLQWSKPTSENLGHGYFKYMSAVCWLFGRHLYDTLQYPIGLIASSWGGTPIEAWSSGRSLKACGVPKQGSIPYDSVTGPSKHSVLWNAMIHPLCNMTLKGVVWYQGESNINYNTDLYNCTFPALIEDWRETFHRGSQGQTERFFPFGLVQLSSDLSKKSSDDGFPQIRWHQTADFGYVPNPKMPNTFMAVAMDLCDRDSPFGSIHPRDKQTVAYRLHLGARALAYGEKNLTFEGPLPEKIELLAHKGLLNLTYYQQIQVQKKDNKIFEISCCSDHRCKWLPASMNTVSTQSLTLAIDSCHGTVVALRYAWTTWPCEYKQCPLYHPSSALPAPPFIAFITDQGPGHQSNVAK
SIAE inh conf = confirmation of human SIAE inhibitors | shares compounds with SIAE inh | SIAE FP-Rh activity-based probe, fluorescence polarization | 2,300 tested, 13% active | inhibition, % at 9.66 µM;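 active = mean inhibition of the replicates above the hit cutoff set in the primary screen, cut at about 17% in these data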;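 note: 0% = SIAE with DMSO and probe and 100% = probe without SIAE; inhibitors lower polarization as more probe stays unbound to SIAE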
Numbers without * were called inactive; / = not tested or not shown.

SMILES	GSTO1 inh	RBBP9 inhibitor	PRMT1 inh	PAD4 FP inh	SIAE inh	SIAE inh conf
O=C(CN1CCN(Cc2ccc(F)cc2Cl)C1=O)NCCc1ccc(Cl)cc1	-4	1	2	0	-2	/
CC1=CC(C)(C)N(C(=O)CSc2nncn2C)c2ccccc21	3	-1	3	1	-2	/
Cc1ccc(N(C)C(=O)c2ccc(CNc3c(N4CCC(C)CC4)c(=O)c3=O)cc2)cc1	-1	-8	-2	-3	20*	2
CC(=O)N1CCC2(CC1)C/C(=N\NC(=S)Nc1ccccc1F)c1cc(O)ccc1O2	-36	3	10	1	11	/
CC1(c2ccccc2)NC(=O)N(CC(=O)Nc2ccc(N3CCOCC3)cc2)C1=O (stereo not drawn)	/	/	-1	1	19*	5
Nc1ccc(C2=Nc3cccc4cccc(c34)N2)cc1	/	9	-2	/	24*	4
O=C1CCCN1c1ccc(S(=O)(=O)N2CCC(c3ccccc3)CC2)cc1	2	-9	4	0	22*	-2
N#CCCN(C(=O)COC(=O)CNS(=O)(=O)c1ccc2ccccc2c1)c1ccccc1	/	/	3	-2	23*	4
COc1cccc(C2=Nc3cccc4cccc(c34)N2)c1	14	-2	7	-2	22*	-1
Cc1ccc(Nc2nc3ccccc3s2)c(C)c1	1	7	0	-1	2	/
CCN1CCCC1CNCc1ccccc1OCc1ccc(F)cc1 (stereo not drawn)	2	-4	2	2	7	/
CN(C)c1ccc(/C=[N+](\[O-])C2N(c3ccccc3)C(=S)SC2(C)C)cc1 (stereo not drawn)	8	-5	-2	-2	26*	2
CCC(CO)Oc1cc(NCc2ccc(Cl)cc2Cl)c2ncn(C(C)C)c2c1 (stereo not drawn)	/	/	-2	2	19*	8
CCCOc1cccc(-c2cc(C(=O)NNC(=S)NCC)c3ccccc3n2)c1	-12	-2	-6	-2	-4	/
Clc1ccc(C2Nc3cccc4cccc(c34)N2)c(Cl)c1	/	/	16	/	20*	6
Cc1ccc(Oc2coc3cc(OC(=O)c4cccs4)ccc3c2=O)cc1	-5	-7	0	1	-9	/
Cc1ccc(Nc2c(-c3ccc(C)o3)nc3ncccn23)cc1	-2	11	11	-8	3	/
CCc1ccc(OCCOC(=O)Nc2ccccc2)cc1	5	/	2	-2	0	/
O=C1[C@@H](CCc2ccccc2)[C@@H]2c3ccccc3C=NN2[C@@H]2c3ccccc3C=NN12	/	/	-5	/	18*	7
COc1cccc(OCCn2cc(/C=N/NC(=O)c3ccncc3)c3ccccc32)c1	-10	-9	1	5	31*	0
C[C@@H]1CN(c2ccc(N3CCNC[C@@H]3C)cc2C#N)CCN1Cc1ccccc1	/	/	0	/	20*	3
COc1ccc(CCCC(=O)Nc2cc(C)ccc2OC)cc1	5	/	0	1	10	/
Cc1ccccc1NS(=O)(=O)c1ccc(C(=O)NCCCN2CCOCC2)cc1	12	/	-2	-5	-4	/
c1ccc(-c2ccc3nncn3c2)cc1	/	/	0	/	1	/
O=C(Nc1ccnn1C1CCN(C(=O)c2ccc(Cl)cc2)CC1)C1CC1	3	/	-2	3	7	/
SMILES	GSTO1 inh	RBBP9 inhibitor	PRMT1 inh	PAD4 FP inh	SIAE inh	SIAE inh conf
Cc1ccc(OCCCC(=O)NNC(=O)c2ccccn2)cc1	/	/	0	-5	-2	/
CCN(CC)S(=O)(=O)c1cccc(C(=O)N/N=C/c2cc(OC)c(O)c(OC)c2)c1	0	-4	-1	2	0	/
Cc1c(C(=O)Nc2ccccc2)c2ccc(C(F)(F)F)cc2n1O	-7	/	-1	-3	25*	29*
COC(=O)c1cccc(NC(=O)Nc2ccc(Cl)cc2)c1	-1	-11	-9	-1	19*	-1
O=[N+]([O-])c1ccc(N2CCN(Cc3ccc4c(c3)OCO4)CC2)nc1	5	/	1	0	24*	0
CCC1(c2ccccc2)NC(=S)N(c2cccc(C)c2C)N1 (stereo not drawn)	3	-1	2	4	17*	-5
COc1ccc(N2CCN(S(=O)(=O)c3ccc4oc(=O)ccc4c3)CC2)cc1	-1	/	-2	-7	1	/
CC(=O)Nc1nnc(SCC(=O)NC(C)(C)C)s1	3	5	-1	0	21*	-9
N/C(Cc1ccc(Cl)cc1Cl)=N\OC(=O)c1ccccc1	3	3	-2	-3	-2	/
NC(=O)c1ncn([C@@H]2O[C@H](C(=O)N[C@H](Cc3ccccc3)C(=O)N3CCN(CC(=O)Nc4ccccn4)CC3)[C@@H](O)[C@H]2O)n1	/	/	-2	/	44*	39*
CCCNC(=O)NC(=O)COC(=O)c1ccc(OC)c(S(=O)(=O)N2CCCc3ccccc32)c1	-1	-1	0	-2	-5	/
O=C1[C@@H]2[C@H](C(=O)N1Cc1ccco1)[C@H]1C=C[C@@H]2C1	6	-2	-1	2	-1	/
CC(=C/c1ccc(C(C)C)cc1)/C=N/NC(=O)CSc1ccccn1	-7	-9	-1	-8	-11	/
Cc1ccc(-n2[nH]c(C)c(C=Nc3ccc4[nH]c(=O)[nH]c4c3)c2=O)cc1	5	5	3	-1	23*	3
COC(=O)COn1c(SC(C)C)nc2ccccc2c1=O	1	4	-2	3	-5	/
CCOC(=O)c1[nH]c2ccc(Br)cc2c1NC(=O)CCN1CCN(C(=O)OCC)CC1	4	0	-1	1	18*	0
Cc1c(N=Cc2cccnc2)c(=O)n(-c2ccccc2)n1C	5	-2	-1	0	21*	3
COc1ccccc1OC(=O)CCN1c2ccccc2Sc2ccccc21	8	-2	-1	-6	6	/
Cc1ccc2sc(-c3ccc(NC(=O)c4cc(-n5cnnc5)ccc4Cl)cc3)nc2c1	-25	-10	-2	1	-53	/
CC(=O)Nc1ccc(N2CCN(c3ccc(F)cc3)CC2)cc1	5	/	-1	4	-3	/
NNC(=O)CC1=NNC(=O)C1	/	/	2	/	19*	0
Cc1ccc(OC(=O)COc2ccccc2)c(-n2nc3ccccc3n2)c1	-3	-4	10	4	-7	/
O=C(NNC(=O)c1ccccc1Br)c1cccs1	12	/	1	4	3	/
COC(=O)[C@]12C(=O)NC[C@H](CN1c1ccc(Cl)c(C)c1)N2C	/	/	1	-2	-1	/
COc1ccc(OC)c(S(=O)(=O)Nc2cccc3ccccc23)c1	-2	/	-3	3	3	/
Cc1ccc(C)c(Cn2cnc3c(cnn3C(C)(C)C)c2=O)c1	0	0	6	-4	22*	-2
COc1ccc(NC(=S)Nc2nc(CC(=O)Nc3ccccc3OC)cs2)cc1	-19	1	1	-2	21*	7

Bioassay records: PubChem, The Scripps Research Institute Molecular Screening Center
